The source made the active and inactive calls. No cut-off for these calls is given here.
What was measured:
[1] = target: NAD-dependent protein deacylase sirtuin-5, mitochondrial (Homo sapiens) (UniProt Q9NXA8); assay: Activation of N-terminal his-tagged human SIRT5 (34 to 302 residues) expressed in Escherichia coli assessed as fold activation at 10 to 100 uM using CPS1-succ537 as substrate in presence of NAD+; conditions: filed as activator, dose 10-100 µM
Summary of the method: (§1)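 Coupled enzymatic deacylation assay (nicotinamidase/GDH-coupled, continuous): 1.5 μM recombinant Sirtuin (expressed in E. coli, Ni-NTA purified, tag removed, size-exclusion purified) with 50 μM substrate peptide and 100 μM NAD+, without or with 10 μM or 100 μM 1,4-DHP, 5% final DMSO. Activity expressed relative to no-compound control.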

[2] = target: T1, NAD-dependent protein deacetylase sirtuin-2 (Homo sapiens) (UniProt Q8IXJ6); assay: Activation of N-terminal SUMO-tagged human SIRT2 (43 to 356 residues) expressed in Escherichia coli assessed as deacetylation of substrate by measuring fold activation at 100 uM using acetylated alpha tubulin-K2 as substrate in presence of NAD+; conditions: filed as activator; summary of the method: as §1
T1 sequence (whole entry): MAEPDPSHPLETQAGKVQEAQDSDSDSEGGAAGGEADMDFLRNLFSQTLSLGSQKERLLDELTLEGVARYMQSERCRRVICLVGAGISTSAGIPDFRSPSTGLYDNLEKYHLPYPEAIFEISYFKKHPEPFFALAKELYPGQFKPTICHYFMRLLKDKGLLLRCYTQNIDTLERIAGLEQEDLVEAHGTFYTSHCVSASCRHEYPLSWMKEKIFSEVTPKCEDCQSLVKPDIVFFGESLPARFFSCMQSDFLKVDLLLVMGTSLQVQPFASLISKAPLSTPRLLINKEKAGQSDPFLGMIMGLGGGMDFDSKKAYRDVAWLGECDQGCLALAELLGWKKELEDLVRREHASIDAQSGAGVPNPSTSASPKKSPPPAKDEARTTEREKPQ

[3] = target: T2, NAD-dependent protein deacetylase sirtuin-1 (Homo sapiens) (UniProt Q96EB6); assay: Activation of N-terminal his-tagged human SIRT1 expressed in Escherichia coli assessed as fold activation at 100 uM using p53-acK381 as substrate in presence of NAD+; conditions: filed as activator; summary of the method: as §1
T2 sequence (whole entry): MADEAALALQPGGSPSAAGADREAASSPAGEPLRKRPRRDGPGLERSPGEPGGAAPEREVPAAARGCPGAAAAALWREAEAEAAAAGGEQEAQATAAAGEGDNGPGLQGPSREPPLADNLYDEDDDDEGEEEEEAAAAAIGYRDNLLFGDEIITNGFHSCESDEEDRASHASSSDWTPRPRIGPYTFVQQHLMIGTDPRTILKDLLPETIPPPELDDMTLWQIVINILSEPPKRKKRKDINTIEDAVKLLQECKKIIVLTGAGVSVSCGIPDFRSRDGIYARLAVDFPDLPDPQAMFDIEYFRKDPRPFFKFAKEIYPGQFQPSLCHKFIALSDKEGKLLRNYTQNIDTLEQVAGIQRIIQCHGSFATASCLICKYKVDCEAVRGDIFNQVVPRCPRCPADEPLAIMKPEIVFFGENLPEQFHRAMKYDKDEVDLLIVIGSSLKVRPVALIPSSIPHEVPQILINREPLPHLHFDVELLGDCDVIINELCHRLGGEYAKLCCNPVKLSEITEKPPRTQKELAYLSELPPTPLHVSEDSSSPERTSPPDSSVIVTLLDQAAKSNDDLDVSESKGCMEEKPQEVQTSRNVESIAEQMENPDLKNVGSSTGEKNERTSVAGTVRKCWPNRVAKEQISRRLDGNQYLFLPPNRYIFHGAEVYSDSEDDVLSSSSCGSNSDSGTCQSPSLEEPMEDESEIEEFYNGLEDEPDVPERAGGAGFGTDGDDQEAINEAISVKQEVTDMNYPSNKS

[4] = target: T3, NAD-dependent protein deacetylase sirtuin-3, mitochondrial (Homo sapiens) (UniProt Q9NTG7); assay: Activation of N-terminal his-tagged human SIRT3 (114 to 380 residues) expressed in Escherichia coli assessed as fold activation at 100 uM using ACS2-acK642 as substrate in presence of NAD+; conditions: filed as activator
T3 sequence (whole entry): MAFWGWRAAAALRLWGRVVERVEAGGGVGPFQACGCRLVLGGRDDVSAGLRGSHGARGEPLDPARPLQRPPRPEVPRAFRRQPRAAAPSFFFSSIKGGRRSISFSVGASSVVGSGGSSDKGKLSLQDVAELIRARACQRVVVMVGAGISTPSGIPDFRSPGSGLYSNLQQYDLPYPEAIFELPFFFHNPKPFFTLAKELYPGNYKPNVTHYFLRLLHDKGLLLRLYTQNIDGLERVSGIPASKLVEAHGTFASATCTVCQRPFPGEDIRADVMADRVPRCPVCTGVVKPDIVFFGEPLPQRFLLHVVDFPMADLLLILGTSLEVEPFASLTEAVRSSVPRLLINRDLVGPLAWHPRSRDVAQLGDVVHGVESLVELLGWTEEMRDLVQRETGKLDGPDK
Summary of the method: (§2)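 Coupled continuous enzymatic assay (nicotinamidase/GDH-linked): 1.5 µM purified Sirt3 with 50 µM ACS2-acK642 peptide and 100 µM NAD+, compound at 10 µM, 100 µM or titrated, 5% DMSO final; fold deacetylation versus no-compound control.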

[5] = target: T2, NAD-dependent protein deacetylase sirtuin-1 (Homo sapiens); assay: Activation of N-terminal his-tagged human SIRT1 expressed in Escherichia coli assessed as fold activation at 10 to 100 uM using p53-acK381 as substrate in presence of NAD+; conditions: filed as activator, dose 10-100 µM; summary of the method: as §1
[6] = target: T3, NAD-dependent protein deacetylase sirtuin-3, mitochondrial (Homo sapiens); assay: Activation of N-terminal his-tagged human SIRT3 (114 to 380 residues) expressed in Escherichia coli at 100 uM using ACS2-acK642 as substrate in presence of NAD+ by Mass spectrometry assay relative to control; conditions: filed as activator
Summary of the method: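 Mass-spectrometric deacetylation assay using coupled-assay components (1.5 µM Sirt3, 50 µM peptide, 100 µM NAD+, compound 100 µM) in 50 mM Na-phosphate pH 7.8 plus 0.05 µg/µL PNCA to remove nicotinamide; product and substrate peptides quantified.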

[7] = target: T3, NAD-dependent protein deacetylase sirtuin-3, mitochondrial (Homo sapiens); assay: Activation of SIRT3 in human MDA-MB-231 cells assessed as increase in FdL deacetylation activity at 50 to 100 uM incubated for 3 hrs; type: cell-based; conditions: filed as activator, dose 50-100 µM
Summary of the method: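 MDA-MB-231 cells (RPMI 1640, 10% FBS, 37 °C, 5% CO2) treated 3 h at 50 or 100 µM; 40 µg mitochondrial extract incubated with Fluor de Lys substrate 40 min 37 °C, then developer 10 min; fluorescence ex 360/em 460 nm, buffer background subtracted.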

[8] = target: T3, NAD-dependent protein deacetylase sirtuin-3, mitochondrial (Homo sapiens); assay: Activation of STAT3 protein level in human MDA-MB-231 cells assessed as STAT3 protein expression incubated for 24 hrs by Western blotting; type: cell-based; conditions: filed as activator
[9] = target: T3, NAD-dependent protein deacetylase sirtuin-3, mitochondrial (Homo sapiens); assay: Activation of SIRT3 in human MDA-MB-231 cells assessed as increase in GDH activity at 50 uM incubated for 8 hrs […]; type: cell-based; conditions: filed as activator
Summary of the method: (§3)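 MDA-MB-231 cells given 50 µM compound for 4 h, or 4 h then re-dosed for a further 4 h; 10^6 cells lysed, supernatant mixed with glutamate/developer mix, 3 min at 37 °C, absorbance 450 nm, buffer blank subtracted; means ± SD, Student's t-test.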

[10] = target: T3, NAD-dependent protein deacetylase sirtuin-3, mitochondrial (Homo sapiens); assay: Activation of SIRT3 in human MDA-MB-231 cells assessed as decrease in MnSOD-Lys68 acetylation level at 50 uM incubated for 16 hrs by Western blot analysis assay; type: cell-based; conditions: filed as activator
Summary of the method: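 MDA-MB-231 cells (wild-type and Sirt3-knockdown) treated with 50 µM; 50 µg whole-cell lysate protein run on SDS-PAGE, blotted to PVDF, probed with anti-MnSOD-acK68 and anti-MnSOD, ECL detection; each blot done in triplicate.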

[11] = target: T3, NAD-dependent protein deacetylase sirtuin-3, mitochondrial (Homo sapiens); assay: Activation of N-terminal his-tagged human SIRT3 (114 to 380 residues) expressed in Escherichia coli using ACS2-acK642 as substrate in presence of NAD+; conditions: filed as activator; summary of the method: as §2
[12] = target: T3, NAD-dependent protein deacetylase sirtuin-3, mitochondrial (Homo sapiens); assay: Activation of N-terminal his-tagged human SIRT3 (114 to 380 residues) expressed in Escherichia coli assessed as fold activation at 10 to 100 uM using ACS2-acK642 as substrate in presence of NAD+; conditions: filed as activator, dose 10-100 µM; summary of the method: as §2
[13] = target: NAD-dependent protein deacylase sirtuin-5, mitochondrial (Homo sapiens) (UniProt Q9NXA8); assay: Activation of N-terminal his-tagged human SIRT5 (34 to 302 residues) expressed in Escherichia coli assessed as fold activation at more than 200 uM using CPS1-succ537 as substrate in presence of NAD+; conditions: filed as activator
Summary of the method: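 Sirt5 desuccinylation measured by coupled enzymatic assay: 1.5 µM enzyme, 50 µM CPS1-succK537 peptide, 100 µM NAD+, 5% DMSO final; compound titrated; fold activation relative to untreated reaction.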

[14] = target: T1, NAD-dependent protein deacetylase sirtuin-2 (Homo sapiens); assay: Activation of N-terminal SUMO-tagged human SIRT2 (43 to 356 residues) expressed in Escherichia coli assessed as deacetylation of substrate at 100 uM using acetylated alpha tubulin-K2 as substrate in presence of NAD+; conditions: filed as activator; summary of the method: as §1
[15] = target: T3, NAD-dependent protein deacetylase sirtuin-3, mitochondrial (Homo sapiens); assay: Activation of SIRT3 in human MDA-MB-231 cells assessed as increase in GDH activity at 50 uM incubated for 4 hrs […]; type: cell-based; conditions: filed as activator; summary of the method: as §3
[16] = target: T4, NAD-dependent protein deacetylase sirtuin-3 (Mus musculus) (UniProt Q8R104); assay: Activation of SIRT3 in mouse MEF cells assessed as fold increase in mitochondrial mass at 25 uM incubated for 24 hrs by MT-DR staining based FACS assay; type: cell-based; conditions: filed as activator
T4 sequence (whole entry): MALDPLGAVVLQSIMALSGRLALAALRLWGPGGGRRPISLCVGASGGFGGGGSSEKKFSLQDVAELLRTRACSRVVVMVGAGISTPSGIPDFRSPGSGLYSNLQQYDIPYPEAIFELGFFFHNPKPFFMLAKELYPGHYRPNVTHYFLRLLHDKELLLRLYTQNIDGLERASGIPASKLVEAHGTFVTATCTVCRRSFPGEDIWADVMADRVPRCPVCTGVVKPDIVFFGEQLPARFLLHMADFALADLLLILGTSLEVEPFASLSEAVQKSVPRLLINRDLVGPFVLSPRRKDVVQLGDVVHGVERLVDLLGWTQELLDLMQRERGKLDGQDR
Summary of the method: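 Wild-type and Sirt3 knock-out MEFs exposed to 25 µM compound for 24 h, then stained with 10 nM MitoTracker Deep Red for 30 min at 37 °C; mitochondrial mass by FACS; mean ± SD, n = 2.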

Chain of NAD-dependent protein deacylase sirtuin-5, mitochondrial (Homo sapiens) (Q9NXA8 37-310 limits assumed): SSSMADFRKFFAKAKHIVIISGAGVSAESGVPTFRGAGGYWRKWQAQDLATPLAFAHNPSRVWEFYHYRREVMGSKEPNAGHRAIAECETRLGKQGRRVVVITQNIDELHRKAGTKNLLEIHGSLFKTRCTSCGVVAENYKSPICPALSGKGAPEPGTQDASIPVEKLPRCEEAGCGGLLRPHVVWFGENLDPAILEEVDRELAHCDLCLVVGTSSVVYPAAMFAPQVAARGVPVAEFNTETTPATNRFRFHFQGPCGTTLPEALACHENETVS

CCOC(=O)C1=CN(C(=O)c2cc(OC)c(OC)c(OC)c2)C=C(C(=O)OCC)C1c1cccc(N)c1
fold change (FC) [1]: 3 | fold change (FC) [2]: 2.5 | fold change (FC) [3]: 4

CCOC(=O)C1=CN(C(=O)c2ccccc2)C=C(C(=O)OCC)C1c1ccccc1
fold change (FC) [4]: 3.5 | fold change (FC) [5]: 1.5 | Activity [6]: 300% | Activity [7]: Active | Activity [8]: Active | Activity [9]: Active | Activity [10]: Active

CCOC(=O)C1=CN(C(=O)c2cc(OC)c(OC)c(OC)c2)C=C(C(=O)OCC)C1c1ccccc1
Activity [11]: Active | fold change (FC) [12]: 5 | Activity [6]: 400% | fold change (FC) [13]: 5 | Activity [14]: Active | Activity [15]: Active

CCOC(=O)C1=CN(Cc2ccccc2)C=C(C(=O)OCC)C1c1cnc2ccccc2c1
fold change (FC) [5]: 1.5 | Activity [16]: Active

— ChEMBL document CHEMBL5108071, “Potent and Specific Activators for Mitochondrial Sirtuins Sirt3 and Sirt5” (J Med Chem, 2022)
